# From ChEMBL document CHEMBL1157755 (Bioorg Med Chem Lett, 2010)
# Tests used:
# [1] = biological target: T1, Histamine H2 receptor (Homo sapiens, UniProt P25021); assay: Selectivity ratio of EC50 for human histamine H2 to EC50 for guinea pig histamine H2 receptor
# [2] = biological target: Histamine H2 receptor (Cavia porcellus) (UniProt P47747); assay: Agonist activity at GsalphaS-fused guinea pig histamine H2 receptor expressed in Sf9 cells by steady-state GTPase assay relative to histamine
# [3] = biological target: T2, Histamine H4 receptor (Homo sapiens, UniProt Q9H3N8); assay: Activity at human recombinant GAIP-fused histamine H4 receptor expressed in Sf9 cells coexpressing Galphai, Gbeta1gamma2 by steady-state GTPase activity assay relative to histamine
# Summary of the method: (§1)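 Steady-state GTPase activity was measured in Sf9 insect cell membranes. hH1R was co-expressed with RGS4; hH3R with Galphai2, Gbeta1gamma2 and RGS4; and hH4R-GAIP fusion protein with Galphai2 and Gbeta1gamma2. Agonist pEC50 or antagonist pKB was determined. […] Values are means of two to three experiments, each in duplicate.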
# [4] = biological target: T3, Histamine H1 receptor (Homo sapiens, UniProt P35367); assay: Activity at human recombinant histamine H1 receptor expressed in Sf9 cells coexpressing RGS4 by steady-state GTPase activity assay relative to histamine
# Summary of the method: as §1
# [5] = biological target: Histamine H2 receptor (Cavia porcellus) (UniProt P47747); assay: Agonist activity at histamine H2 receptor in spontaneously beating guinea pig atrium assessed as increase in heart rate as relative to histamine; type: functional, tissue-based; settings: Cardiac atrium
# [6] = biological target: T1, Histamine H2 receptor; assay: Agonist activity at GsalphaS-fused human histamine H2 receptor expressed in Sf9 cells by steady-state GTPase assay relative to histamine
# [7] = biological target: T4, Histamine H2 receptor (Cavia porcellus, UniProt P47747); assay: Agonist activity at histamine H2 receptor in spontaneously beating guinea pig atrium; type: functional, tissue-based, Cardiac atrium
# [8] = biological target: T1, Histamine H2 receptor; assay: Agonist activity at GsalphaS-fused human histamine H2 receptor expressed in Sf9 cells by steady-state GTPase assay
# [9] = biological target: T4, Histamine H2 receptor; assay: Agonist activity at GsalphaS-fused guinea pig histamine H2 receptor expressed in Sf9 cells by steady-state GTPase assay
# [10] = biological target: T2, Histamine H4 receptor; assay: Activity at human recombinant GAIP-fused histamine H4 receptor expressed in Sf9 cells coexpressing Galphai, Gbeta1gamma2 by steady-state GTPase activity assay
# Summary of the method: (§2)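 Steady-state GTPase activity was measured in Sf9 insect cell membranes. hH1R was co-expressed with RGS4; hH3R with Galphai2, Gbeta1gamma2 and RGS4; and hH4R-GAIP fusion protein with Galphai2 and Gbeta1gamma2. Agonist pEC50 or antagonist pKB was determined. Values are means of two to three experiments, each in duplicate.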
# [11] = biological target: T3, Histamine H1 receptor; assay: Activity at human recombinant histamine H1 receptor expressed in Sf9 cells coexpressing RGS4 by steady-state GTPase activity assay
# Summary of the method: as §2
# T3 sequence (P35367 whole entry): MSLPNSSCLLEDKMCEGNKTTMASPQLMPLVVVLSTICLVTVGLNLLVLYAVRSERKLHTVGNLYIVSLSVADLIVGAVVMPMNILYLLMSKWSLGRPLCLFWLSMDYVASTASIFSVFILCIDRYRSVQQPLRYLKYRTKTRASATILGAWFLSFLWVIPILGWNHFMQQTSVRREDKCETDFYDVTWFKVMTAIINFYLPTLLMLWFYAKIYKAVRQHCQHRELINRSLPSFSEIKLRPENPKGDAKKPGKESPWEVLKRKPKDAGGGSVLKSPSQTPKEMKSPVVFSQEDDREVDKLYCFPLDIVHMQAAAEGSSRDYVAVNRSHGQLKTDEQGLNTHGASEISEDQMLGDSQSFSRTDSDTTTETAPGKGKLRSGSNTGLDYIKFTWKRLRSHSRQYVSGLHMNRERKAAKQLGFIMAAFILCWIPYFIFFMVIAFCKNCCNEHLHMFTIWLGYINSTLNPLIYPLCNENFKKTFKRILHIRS
# T4 sequence (P47747 whole entry, the tested form may be a part): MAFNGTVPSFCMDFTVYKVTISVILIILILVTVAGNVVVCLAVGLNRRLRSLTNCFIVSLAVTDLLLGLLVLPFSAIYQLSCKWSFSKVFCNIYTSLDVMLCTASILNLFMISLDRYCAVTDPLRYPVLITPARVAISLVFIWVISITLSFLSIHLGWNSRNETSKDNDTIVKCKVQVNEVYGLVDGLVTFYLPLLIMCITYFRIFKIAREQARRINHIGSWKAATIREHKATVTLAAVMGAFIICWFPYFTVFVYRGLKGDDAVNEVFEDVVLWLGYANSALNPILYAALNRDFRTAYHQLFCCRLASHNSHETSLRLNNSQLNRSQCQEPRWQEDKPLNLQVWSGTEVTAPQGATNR
# Sequence of Histamine H2 receptor (Cavia porcellus) (P47747 whole entry, the tested form may be a part): as above
# T1 sequence (P25021 whole entry, the tested form may be a part): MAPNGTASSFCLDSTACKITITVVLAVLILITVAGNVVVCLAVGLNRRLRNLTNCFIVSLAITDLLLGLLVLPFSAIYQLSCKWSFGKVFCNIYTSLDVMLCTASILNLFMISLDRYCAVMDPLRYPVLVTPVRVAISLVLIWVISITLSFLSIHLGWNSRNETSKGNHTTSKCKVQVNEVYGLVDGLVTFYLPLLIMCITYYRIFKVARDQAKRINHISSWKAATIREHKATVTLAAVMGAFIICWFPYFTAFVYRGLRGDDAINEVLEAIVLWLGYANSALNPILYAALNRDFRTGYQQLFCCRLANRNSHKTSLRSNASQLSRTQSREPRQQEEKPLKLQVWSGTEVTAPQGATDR
Compound,Ratio EC50 [1],Emax [2] [%],Emax [3] [%],Emax [4] [%],Emax [6] [%],EC50 [7] [nM],EC50 [8] [nM],EC50 [9] [nM],EC50 [10] [nM],EC50 [11] [nM],Emax [5] [%]
Cc1nc(N)sc1CCCN=C(N)NC(=O)C[C@@H](C)c1ccccc1,,,,,,102,53.7,17,,,
C[C@H](CC(=O)NC(=N)NCCCc1c[nH]cn1)c1ccccc1,1.58,101,85,34,101,,,,,,93
Cc1nc(N)sc1CCCNC(=N)NC(=O)C[C@@H](C)c1ccccc1,3.14,86,,,65,,,,,,73
Cc1nc(N)sc1CCCNC(=N)NC(=O)CC(C)c1ccccc1 (racemic),2.22,98,,,82,49,50.1,22.4,,,89
Cc1nc(N)sc1CCCNC(=N)NC(=O)C[C@H](C)c1ccccc1,3.6,99,,,87,39.8,28.2,7.76,,,87
Cc1nc(N)sc1CCCN=C(N)NC(=O)C[C@@H](C)C1CCCCC1,,,,,,57.5,20.4,13.2,,,
C[C@H](CC(=O)NC(N)=NCCCc1cnc[nH]1)C1CCCCC1,,,,,,102,18.6,19.1,8.32,89.1,
C[C@H](CC(=O)NC(N)=NCCCc1cnc[nH]1)c1ccccc1,,,,,,93.3,120,75.9,22.9,6170,
C[C@@H](CC(=O)NC(N)=NCCCc1cnc[nH]1)c1ccccc1,,,,,,25.1,79.4,24,2.63,832,
NCCc1c[nH]cn1 [HISTAMINE],,100,100,100,100,,,,,,100
Cc1nc(N)sc1CCCN=C(N)NC(=O)C[C@H](C)C1CCCCC1,,,,,,91.2,28.8,14.1,,,

# The next lines start with results.
Ratio EC50 [1],Emax [2] [%],Emax [3] [%],Emax [4] [%],Emax [6] [%],EC50 [7] [nM],EC50 [8] [nM],EC50 [9] [nM],EC50 [10] [nM],EC50 [11] [nM],Compound,Emax [5] [%]
0.98,90,57,41,85,,,,,,C[C@H](CC(=O)NC(=N)NCCCc1c[nH]cn1)C1CCCCC1,82
2.05,90,,,71,,,,,,Cc1nc(N)sc1CCCNC(=N)NC(=O)C[C@H](C)C1CCCCC1,78
1.24,82,,,56,69.2,9.33,7.59,,,Cc1nc(N)sc1CCCNC(=N)NC(=O)CC(C)C1CCCCC1 (racemic),74
1.53,80,,,62,,,,,,Cc1nc(N)sc1CCCNC(=N)NC(=O)C[C@@H](C)C1CCCCC1,80
3.32,119,82,53,107,,,,,,C[C@@H](CC(=O)NC(=N)NCCCc1c[nH]cn1)c1ccccc1,102
,,,,,33.1,6.46,7.76,4.57,66.1,C[C@@H](CC(=O)NC(N)=NCCCc1cnc[nH]1)C1CCCCC1,
0.84,93,59,51,99,,,,,,C[C@@H](CC(=O)NC(=N)NCCCc1c[nH]cn1)C1CCCCC1,103
